# Experimental data from ChEMBL document CHEMBL1143171, “Structure-activity studies on 1,3-dioxane-2-carboxylic acid derivatives, a novel class of subtype-selective peroxisome proliferator-activated receptor alpha (PPARalpha) agonists” (Bioorg Med Chem, 2008).
# Tests used:
# [1] = target: T1, Peroxisome proliferator-activated receptor gamma (Homo sapiens, UniProt P37231); experiment: Agonist activity at human PPARgamma expressed in CV1 cells by transactivation assay; type: functional, cell-based, CV-1
# T1 sequence (P37231 whole entry): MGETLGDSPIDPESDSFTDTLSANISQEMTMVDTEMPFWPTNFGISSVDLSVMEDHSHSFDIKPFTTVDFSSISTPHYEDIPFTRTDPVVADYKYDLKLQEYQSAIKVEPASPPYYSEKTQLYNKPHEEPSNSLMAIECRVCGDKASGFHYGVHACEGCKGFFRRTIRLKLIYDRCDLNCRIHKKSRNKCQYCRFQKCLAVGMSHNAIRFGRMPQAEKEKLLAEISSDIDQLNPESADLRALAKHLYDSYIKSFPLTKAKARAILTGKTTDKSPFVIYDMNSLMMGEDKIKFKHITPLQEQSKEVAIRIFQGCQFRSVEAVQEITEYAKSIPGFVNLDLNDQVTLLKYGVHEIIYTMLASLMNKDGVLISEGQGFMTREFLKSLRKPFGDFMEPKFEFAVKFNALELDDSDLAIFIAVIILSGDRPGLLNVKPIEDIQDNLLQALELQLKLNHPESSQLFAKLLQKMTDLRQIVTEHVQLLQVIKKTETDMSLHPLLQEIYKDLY
# [2] = target: T2, Peroxisome proliferator-activated receptor delta (Homo sapiens) (UniProt Q03181); experiment: Agonist activity at human PPARdelta expressed in CV1 cells at 10 uM by transactivation assay; type: functional, cell-based; details: CV-1
# T2 sequence (whole entry): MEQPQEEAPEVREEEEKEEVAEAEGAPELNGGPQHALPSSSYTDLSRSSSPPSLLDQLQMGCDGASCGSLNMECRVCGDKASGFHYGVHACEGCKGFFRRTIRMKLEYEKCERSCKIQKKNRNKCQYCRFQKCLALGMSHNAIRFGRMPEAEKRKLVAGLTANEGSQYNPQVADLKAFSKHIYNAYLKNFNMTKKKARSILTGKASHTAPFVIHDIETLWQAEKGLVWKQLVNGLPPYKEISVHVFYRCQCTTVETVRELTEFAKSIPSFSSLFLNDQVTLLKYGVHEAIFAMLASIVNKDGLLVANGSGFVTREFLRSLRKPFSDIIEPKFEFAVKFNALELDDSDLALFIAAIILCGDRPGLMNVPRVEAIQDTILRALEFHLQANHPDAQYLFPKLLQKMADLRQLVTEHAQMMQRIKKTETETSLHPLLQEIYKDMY
# Method in brief: (§1)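 Human full-length PPAR subtype (pSG5) cotransfected into CV-1 cells with a PPRE (rat acyl-CoA oxidase, ×3)–TK firefly luciferase reporter and a Renilla TK control. Cells were cultured in DMEM/10% FBS at 37 °C under 5% CO2, then exposed to compound at 10 µM (0.1% DMSO final) for 48 h. The dual-luciferase read-out is given as a percentage of the positive control's maximum activity (n = 2).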
# [3] = target: T3, Peroxisome proliferator-activated receptor alpha (Homo sapiens, UniProt Q07869); experiment: Agonist activity at human PPARalpha expressed in CV1 cells by transactivation assay; type: functional, cell-based, CV-1
# T3 sequence (Q07869 whole entry): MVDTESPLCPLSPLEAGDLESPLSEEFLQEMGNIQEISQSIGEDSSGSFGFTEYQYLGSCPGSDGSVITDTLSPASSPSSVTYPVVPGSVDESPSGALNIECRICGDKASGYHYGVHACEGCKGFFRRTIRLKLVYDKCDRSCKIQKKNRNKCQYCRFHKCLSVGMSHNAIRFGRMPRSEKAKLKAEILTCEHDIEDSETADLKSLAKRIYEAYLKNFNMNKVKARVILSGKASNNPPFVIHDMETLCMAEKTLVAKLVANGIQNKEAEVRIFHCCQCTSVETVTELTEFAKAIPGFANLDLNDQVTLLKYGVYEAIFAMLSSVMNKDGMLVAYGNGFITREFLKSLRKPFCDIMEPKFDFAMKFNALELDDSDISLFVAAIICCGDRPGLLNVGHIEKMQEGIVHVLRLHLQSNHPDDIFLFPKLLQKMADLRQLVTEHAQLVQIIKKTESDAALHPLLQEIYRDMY
# Homo sapiens = organism: Homo sapiens; experiment: Selectivity for human PPARalpha over human PPARgamma
# [4] = target: T4, Peroxisome proliferator-activated receptor gamma (Homo sapiens) (UniProt P37231); experiment: Agonist activity at human PPARgamma expressed in CV1 cells at 10 uM by transactivation assay; type: functional, cell-based; details: CV-1; method in brief: as §1
# T4 sequence (whole entry): T1 sequence (P37231 whole entry)
# [5] = target: T5, Peroxisome proliferator-activated receptor alpha (Homo sapiens) (UniProt Q07869); experiment: Agonist activity at human PPARalpha expressed in CV1 cells at 10 uM by transactivation assay; type: functional, cell-based; details: CV-1; method in brief: as §1
# T5 sequence (whole entry): T3 sequence (Q07869 whole entry)
# [6] = target: T6, Peroxisome proliferator-activated receptor delta (Homo sapiens, UniProt Q03181); experiment: Agonist activity at human PPARdelta expressed in CV1 cells by transactivation assay; type: functional, cell-based, CV-1
# T6 sequence (Q03181 whole entry): T2 sequence (whole entry)
# Mus musculus [7] = experiment: Hypoglycemic effect on diabetic KK-Ay mouse assessed as reduction of plasma glucose level at 1 mg/kg/day, po after 4 days; type: functional; parameters: scale not given: the % may be the effect or the level left
# Method in brief: (§2)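 Male KK-Ay mice, 10 weeks old and fed chow ad libitum, were dosed orally once daily for 4 days (n = 5) with suspensions in 0.5% methylcellulose. On the day after the last dose, nonfasted tail-vein plasma was assayed enzymatically for TG and glucose. Vena cava plasma taken under pentobarbital had lipoprotein cholesterol measured by HPLC with on-line enzymatic detection. Values are % change of the group mean from vehicle controls.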
# [8] = target: T7, Peroxisome proliferator-activated receptor alpha (Mus musculus, UniProt P23204); experiment: Agonist activity at mouse PPARalpha expressed in CV1 cells by transactivation assay; type: functional, cell-based, CV-1
# T7 sequence (P23204 whole entry): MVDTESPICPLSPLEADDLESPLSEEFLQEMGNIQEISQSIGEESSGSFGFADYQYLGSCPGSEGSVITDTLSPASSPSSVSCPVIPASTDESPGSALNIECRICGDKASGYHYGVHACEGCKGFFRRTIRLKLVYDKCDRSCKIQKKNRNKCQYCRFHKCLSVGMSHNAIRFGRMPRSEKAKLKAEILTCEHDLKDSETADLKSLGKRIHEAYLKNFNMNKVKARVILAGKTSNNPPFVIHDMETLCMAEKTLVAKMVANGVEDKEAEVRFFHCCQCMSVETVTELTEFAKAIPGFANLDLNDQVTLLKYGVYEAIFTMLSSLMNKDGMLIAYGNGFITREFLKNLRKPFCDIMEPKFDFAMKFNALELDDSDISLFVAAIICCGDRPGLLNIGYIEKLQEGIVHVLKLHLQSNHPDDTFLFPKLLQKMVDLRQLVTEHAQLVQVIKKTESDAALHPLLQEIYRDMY
# [9] = Selectivity for mouse PPARalpha over human PPARalpha
# Mus musculus [10] = experiment: Hypolipidemic effect on diabetic KK-Ay mouse assessed as reduction of plasma triglyceride level at 1 mg/kg/day, po after 4 days; type: functional; parameters: scale not given: the % may be the effect or the level left; method in brief: as §2
# [11] = target: T8, Peroxisome proliferator-activated receptor gamma (Mus musculus, UniProt P37238); experiment: Agonist activity at mouse PPARgamma expressed in CV1 cells by transactivation assay; type: functional, cell-based, CV-1
# T8 sequence (P37238 whole entry): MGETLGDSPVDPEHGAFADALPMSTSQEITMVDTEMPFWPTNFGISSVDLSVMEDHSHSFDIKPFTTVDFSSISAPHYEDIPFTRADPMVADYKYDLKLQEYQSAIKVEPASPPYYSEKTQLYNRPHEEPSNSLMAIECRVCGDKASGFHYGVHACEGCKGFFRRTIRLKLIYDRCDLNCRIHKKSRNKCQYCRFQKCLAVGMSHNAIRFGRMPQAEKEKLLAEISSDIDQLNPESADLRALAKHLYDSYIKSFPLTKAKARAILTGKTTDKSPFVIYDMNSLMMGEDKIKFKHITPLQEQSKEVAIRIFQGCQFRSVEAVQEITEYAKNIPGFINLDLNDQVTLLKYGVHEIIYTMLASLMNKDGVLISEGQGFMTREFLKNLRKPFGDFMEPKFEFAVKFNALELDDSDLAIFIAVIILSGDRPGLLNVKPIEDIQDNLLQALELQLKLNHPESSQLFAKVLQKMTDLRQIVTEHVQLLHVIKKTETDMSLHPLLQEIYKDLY
# Mus musculus [12] = experiment: Hypolipidemic effect on diabetic KK-Ay mouse assessed as reduction of plasma VLDL cholesterol level at 1 mg/kg/day, po after 4 days; type: functional; parameters: scale not given: the % may be the effect or the level left; method in brief: as §2
# Mus musculus [13] = experiment: Hypolipidemic effect on diabetic KK-Ay mouse assessed as increase in plasma HDL cholesterol level at 1 mg/kg/day, po after 4 days; type: functional; method in brief: as §2
# [14] = target: T9, Peroxisome proliferator-activated receptor gamma (Mus musculus) (UniProt P37238); experiment: Agonist activity at mouse PPARgamma expressed in CV1 cells at 10 uM by transactivation assay; type: functional, cell-based; details: CV-1
# T9 sequence (whole entry): T8 sequence (P37238 whole entry)
Structure (SMILES),EC50 [1] [µM],Activity [2] [%],EC50 [3] [µM],Activity [4] [%],also measured
Cc1ccc(-c2nc(CCCC[C@H]3CO[C@@](C)(C(=O)O)OC3)c(C(F)(F)F)o2)cc1,3,24,0.3,,
COc1ccc(-c2nc(CCCC[C@H]3CO[C@@](C)(C(=O)O)OC3)c(C)o2)cc1,,20,0.03,18,
Cc1ccc(-c2nc(CCCC[C@H]3CO[C@@](C)(C(=O)O)OC3)c(C)n2C)cc1,,0,,0,Activity [5]: 6%
Cc1oc(-c2ccc(C(F)(F)F)cc2)nc1CCCC[C@H]1CO[C@@](C)(C(=O)O)OC1,,34,0.03,41,
CC(C)(Oc1ccc(CCNC(=O)c2ccc(Cl)cc2)cc1)C(=O)O [BEZAFIBRATE],3,,,,EC50 [6]: 30 µM
Cc1ccc(-c2nc(CCCC[C@H]3CO[C@@](C)(C(=O)O)OC3)c(C)o2)cc1F,,25,0.01,45,Activity (Mus musculus [7]): -12%; EC50 [8]: 0.1 µM; Selectivity ratio [9]: 10; Activity (Mus musculus [10]): -53%; EC50 [11]: 10 µM; Activity (Mus musculus [12]): -63%; Activity (Mus musculus [13]): 21%
Cc1ccc(-c2nc(CCCC[C@H]3CO[C@@](C)(C(=O)O)OC3)c(C)o2)cc1C,,0,0.003,42,Activity (Mus musculus [7]): -32%; EC50 [8]: 0.03 µM; Selectivity ratio [9]: 10; Activity [14]: 42%; Activity (Mus musculus [10]): -89%; Activity (Mus musculus [12]): -92%; Activity (Mus musculus [13]): 21%
Cc1ccc(-c2nc(CCCC[C@H]3CO[C@@](C)(C(=O)O)OC3)c(C)o2)cc1,9.6,7,,31,Activity (Mus musculus [7]): -21%; EC50 [6]: > 100 µM; EC50 [8]: 0.03 µM; Activity [14]: 45%; Activity (Mus musculus [10]): -71%; Activity (Mus musculus [12]): -50%; Activity (Mus musculus [13]): 34%
Cc1oc(-c2ccccc2)nc1CCCC[C@H]1CO[C@@](C)(C(=O)O)OC1,100,0,0.3,,Activity (Mus musculus [7]): -12%; EC50 [8]: 1 µM; Activity [14]: 11%; Activity (Mus musculus [10]): -46%; Activity (Mus musculus [12]): -29%; Activity (Mus musculus [13]): 36%
Cc1oc(-c2ccc(Cl)cc2)nc1CCCC[C@H]1CO[C@@](C)(C(=O)O)OC1,,9,0.03,21,

# Further compounds by falling EC50 [3], results first:
EC50 [1] [µM],Activity [2] [%],EC50 [3] [µM],Activity [4] [%],Structure (SMILES),also measured
,0,0.3,25,Cc1ccc(-c2nc(CCCC[C@H]3CO[C@@](C)(C(=O)O)OC3)c(C)s2)cc1,
,5,0.3,23,Cc1ccccc1-c1nc(CCCC[C@H]2CO[C@@](C)(C(=O)O)OC2)c(C)o1,
10,3,0.03,,CCc1oc(-c2ccc(C)cc2)nc1CCCC[C@H]1CO[C@@](C)(C(=O)O)OC1,
,16,0.03,35,Cc1ccc(-c2nc(CCCC[C@H]3CO[C@@](C)(C(=O)O)OC3)c(C)o2)c(C)c1,
,16,0.03,34,Cc1cccc(-c2nc(CCCC[C@H]3CO[C@@](C)(C(=O)O)OC3)c(C)o2)c1,
3,0,0.01,,CCc1ccc(-c2nc(CCCC[C@H]3CO[C@@](C)(C(=O)O)OC3)c(C)o2)cc1,Selectivity ratio (Homo sapiens): 300
